In ChEMBL document CHEMBL4368918, “Structure-Based Design of Inhibitors Selective for Human Proteasome β2c or β2i Subunits” (J Med Chem, 2019):

Columns and labels:
[1] = molecular target: T1, Proteasome subunit beta type-9 (Homo sapiens, UniProt P28065); test: Inhibition of 20S immunoproteasome beta 1 in human Raji cell lysates after 1 hr by competitive ABPP assay; type: subcellular, Lysate
T1 sequence (P28065 whole entry): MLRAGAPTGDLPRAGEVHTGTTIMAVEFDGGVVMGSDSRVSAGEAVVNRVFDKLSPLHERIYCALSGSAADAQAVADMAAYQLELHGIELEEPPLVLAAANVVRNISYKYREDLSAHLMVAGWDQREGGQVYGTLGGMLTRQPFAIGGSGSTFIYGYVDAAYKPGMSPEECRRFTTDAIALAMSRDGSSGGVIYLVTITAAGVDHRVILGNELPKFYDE
Method in brief: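 Raji cells were sonicated in 3 volumes of Tris pH 7.5 lysis buffer containing DTT, MgCl₂, sucrose, 2 mM ATP and 0.05% digitonin. Lysate (5 μg protein, in buffer with 2 mM ATP and glycerol) was preincubated with inhibitor for 1 h at 37 °C, then with a cocktail of three fluorescent ABPs for 1 h. […] In-gel fluorescence densitometry was normalized to mock. IC50 came from the mean of three experiments.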

[2] = molecular target: T2, Proteasome subunit beta type-8 (Homo sapiens, UniProt P28062); test: Inhibition of 20S immunoproteasome beta 5 in human Raji cell lysates after 1 hr by competitive ABPP assay; type: subcellular, Lysate
T2 sequence (P28062 whole entry): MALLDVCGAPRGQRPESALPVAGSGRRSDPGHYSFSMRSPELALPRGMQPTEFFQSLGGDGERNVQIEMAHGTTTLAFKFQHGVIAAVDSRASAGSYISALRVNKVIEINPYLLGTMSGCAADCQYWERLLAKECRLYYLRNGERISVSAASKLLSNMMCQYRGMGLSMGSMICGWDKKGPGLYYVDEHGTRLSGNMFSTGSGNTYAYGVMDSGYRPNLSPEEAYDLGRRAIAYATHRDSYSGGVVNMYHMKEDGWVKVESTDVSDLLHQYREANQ

[3] = molecular target: T3, Proteasome Macropain subunit MB1 (Homo sapiens, UniProt P28074); test: Inhibition of 20S constitutive proteasome beta 5 chymotrypsin-like activity in human Raji cell lysates after 1 hr by competitive ABPP assay; type: subcellular, Lysate
T3 sequence (P28074 whole entry): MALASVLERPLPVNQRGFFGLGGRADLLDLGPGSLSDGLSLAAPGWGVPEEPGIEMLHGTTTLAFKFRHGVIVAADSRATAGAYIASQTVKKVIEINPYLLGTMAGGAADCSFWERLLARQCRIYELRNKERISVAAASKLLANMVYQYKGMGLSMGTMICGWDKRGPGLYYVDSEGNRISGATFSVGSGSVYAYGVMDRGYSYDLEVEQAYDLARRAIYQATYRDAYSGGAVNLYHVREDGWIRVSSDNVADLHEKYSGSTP

[4] = molecular target: T4, Proteasome subunit beta type-6 (Homo sapiens, UniProt P28072); test: Inhibition of 20S constitutive proteasome beta 1 caspase-like activity in human Raji cell lysates after 1 hr by competitive ABPP assay; type: subcellular, Lysate
T4 sequence (P28072 whole entry): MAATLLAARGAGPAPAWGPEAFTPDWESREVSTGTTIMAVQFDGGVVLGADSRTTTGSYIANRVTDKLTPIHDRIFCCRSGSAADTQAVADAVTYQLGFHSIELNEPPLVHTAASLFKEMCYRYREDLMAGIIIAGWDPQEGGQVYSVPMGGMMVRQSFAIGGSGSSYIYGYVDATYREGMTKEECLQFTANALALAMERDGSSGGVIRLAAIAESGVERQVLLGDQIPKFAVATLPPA
Method in brief: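 Raji cells were sonicated in 3 volumes of Tris pH 7.5 lysis buffer containing DTT, MgCl₂, sucrose, 2 mM ATP and 0.05% digitonin. Lysate (5 μg protein, in buffer with 2 mM ATP and glycerol) was preincubated with inhibitor for 1 h at 37 °C, then with a cocktail of three fluorescent ABPs for 1 h. In-gel fluorescence densitometry was normalized to mock. IC50 came from the mean of three experiments.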

[5] = molecular target: T5, Proteasome subunit beta type-10 (Homo sapiens, UniProt P40306); test: Inhibition of 20S immunoproteasome beta 2 (unknown origin) by cell based ABPP assay
T5 sequence (P40306 whole entry): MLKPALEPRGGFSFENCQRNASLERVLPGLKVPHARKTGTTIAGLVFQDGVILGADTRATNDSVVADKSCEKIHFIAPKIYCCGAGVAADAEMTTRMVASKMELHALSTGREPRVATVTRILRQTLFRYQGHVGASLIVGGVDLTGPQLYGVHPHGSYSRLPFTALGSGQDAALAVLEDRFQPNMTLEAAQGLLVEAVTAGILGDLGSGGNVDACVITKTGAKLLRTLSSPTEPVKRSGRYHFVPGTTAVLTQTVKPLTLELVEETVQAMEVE
Method in brief: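 Living RPMI-8226 cells, (5–8) ×10^5 cells/mL, exposed to inhibitor 1 h at 37 °C, washed, lysed in digitonin buffer 1 h on ice; residual activity labelled with cocktail ABPs, SDS-PAGE in-gel fluorescence, bands divided by mock, Coomassie staining to correct loading. IC50 from mean of three independent experiments.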

Homo sapiens = species: Homo sapiens; test: Selectivity ratio of IC50 for 20S immunoproteasome beta 2 (unknown origin) to IC50 for 20S constitutive proteasome beta 2 trypsin-like activity (unknown origin)

SMILES | IC50 [1] | IC50 [2] | IC50 [3] | IC50 [4] | IC50 [5] | Ratio IC50 (Homo sapiens)
COc1ccc(C[C@H](NC(=O)[C@H](C)NC(=O)CN2CCOCC2)C(=O)N[C@@H](C[C@H]2CCCC3CCCCC32)C(=O)[C@@]2(C)CO2)cc1 (some centres not stated) | > 100 µM | > 100 µM | > 100 µM | > 100 µM |  | 
Cc1ncc(C(=O)N[C@@H](CC2CCC(C)CC2)C(=O)N[C@@H](CC(C)C)C(=O)N[C@H](/C=C/S(C)(=O)=O)Cc2ccc(CN)cc2)s1 (some centres not stated) |  |  |  |  | 325 nM | 0.8
CC(C)C[C@H](NC(=O)[C@H](Cc1ccccc1)N=[N+]=[N-])C(=O)N[C@@H](CC(F)(F)F)C(=O)N[C@H](/C=C/S(C)(=O)=O)Cc1ccc(CN)cc1 |  |  |  |  | 130 nM | 6
Cc1ncc(C(=O)N[C@@H](CC(C)C)C(=O)N[C@@H](CC2CCCC3CCCCC32)C(=O)N[C@H](/C=C/S(C)(=O)=O)Cc2ccc(CN)cc2)s1 (some centres not stated) |  |  |  |  | 175 nM | 4
CC(C)[C@H](NC(=O)[C@H](Cc1ccc(CN)cc1)NC(=O)[C@H](Cc1ccccc1)N=[N+]=[N-])C(=O)N[C@@H](CC1CCC2CCCCC2C1)C(=O)[C@@]1(C)CO1 (some centres not stated) |  |  |  |  |  | 1
COc1ccc(C[C@H](NC(=O)[C@H](C)NC(=O)CN2CCOCC2)C(=O)N[C@@H](C[C@H]2CCCc3ccccc32)C(=O)[C@@]2(C)CO2)cc1 | > 100 µM | > 100 µM | > 100 µM | > 100 µM |  | 
CC(C)[C@H](NC(=O)[C@H](Cc1ccc(CN)cc1)NC(=O)[C@H](Cc1ccccc1)N=[N+]=[N-])C(=O)N[C@@H](CC1CC2CCC1C2)C(=O)[C@@]1(C)CO1 (some centres not stated) |  |  |  |  |  | 2.7
COc1ccc(C[C@H](NC(=O)[C@H](C)NC(=O)CN2CCOCC2)C(=O)N[C@@H](C[C@@H]2CCC[C@H]3CCCC[C@H]32)C(=O)[C@@]2(C)CO2)cc1 | > 100 µM | 28.4 µM | > 100 µM | 53 µM |  | 
COc1ccc(C[C@H](NC(=O)[C@H](C)NC(=O)CN2CCOCC2)C(=O)N[C@@H](C[C@@H]2CCCC3CCCCC32)C(=O)[C@@]2(C)CO2)cc1 (some centres not stated) | > 100 µM | > 100 µM | > 100 µM | > 100 µM |  | 
CC1CCC(C[C@H](NC(=O)[C@@H](NC(=O)[C@H](Cc2ccc(CN)cc2)NC(=O)[C@H](Cc2ccccc2)N=[N+]=[N-])C(C)C)C(=O)[C@@]2(C)CO2)CC1 (some centres not stated) |  |  |  |  |  | 1
Cc1ncc(C(=O)N[C@H](C(=O)N[C@@H](CC(C)C)C(=O)N[C@H](/C=C/S(C)(=O)=O)Cc2ccc(CN)cc2)C2CCCCC2)s1 |  |  |  |  | 61 nM | 1
COc1ccc(C[C@H](NC(=O)[C@H](C)NC(=O)CN2CCOCC2)C(=O)N[C@@H](CC2CCCC3CCCCC32)C(=O)[C@@]2(C)CO2)cc1 (some centres not stated) | > 100 µM | > 100 µM | > 100 µM | > 100 µM |  | 
Cc1ncc(C(=O)N[C@@H](CC(C)C)C(=O)N[C@@H](CC(C)C)C(=O)N[C@H](/C=C/S(C)(=O)=O)Cc2ccc(CN)cc2)s1 |  |  |  |  | 700 nM | 10
Cc1ncc(C(=O)N[C@@H](CC(C)C)C(=O)N[C@@H](CC2CCC(C)CC2)C(=O)N[C@H](/C=C/S(C)(=O)=O)Cc2ccc(CN)cc2)s1 (some centres not stated) |  |  |  |  | 200 nM | 7
CC(C)C[C@H](NC(=O)CN1CCOCC1)C(=O)N[C@@H](CC(C)C)C(=O)N[C@H](/C=C/S(C)(=O)=O)Cc1ccc(CN)cc1 |  |  |  |  | 47 nM | 1
CC(C)[C@H](NC(=O)[C@H](Cc1ccc(CN)cc1)NC(=O)[C@H](Cc1ccccc1)N=[N+]=[N-])C(=O)N[C@@H](CC1CCC(C2CCCCC2)CC1)C(=O)[C@@]1(C)CO1 (some centres not stated) |  |  |  |  |  | 1.6
CC(C)C[C@H](NC(=O)c1cnccn1)C(=O)N[C@@H](C)C(=O)N[C@H](/C=C/S(C)(=O)=O)Cc1ccc(CN)cc1 |  |  |  |  | 1350 nM | 6

SMILES | IC50 [1] | IC50 [2] | IC50 [3] | IC50 [4] | IC50 [5] | Ratio IC50 (Homo sapiens)
Cc1ncc(C(=O)N[C@@H](CC(C)C)C(=O)N[C@@H](CC2CCC(C3CCCCC3)CC2)C(=O)N[C@H](/C=C/S(C)(=O)=O)Cc2ccc(CN)cc2)s1 (some centres not stated) |  |  |  |  | 45 nM | 3
Cc1ncc(C(=O)N[C@@H](CC(C)C)C(=O)N[C@@H](CCC2CCCCC2)C(=O)N[C@H](/C=C/S(C)(=O)=O)Cc2ccc(CN)cc2)s1 |  |  |  |  | 280 nM | 25
Cc1ncc(C(=O)N[C@@H](CC(C)C)C(=O)N[C@@H](CC2CCC3CCCCC3C2)C(=O)N[C@H](/C=C/S(C)(=O)=O)Cc2ccc(CN)cc2)s1 (some centres not stated) |  |  |  |  | 170 nM | 10
CC(C)C[C@H](NC(=O)[C@H](Cc1ccccc1)N=[N+]=[N-])C(=O)N[C@@H](CC(C)(C)F)C(=O)N[C@H](/C=C/S(C)(=O)=O)Cc1ccc(CN)cc1 |  |  |  |  | 47 nM | 3
Cc1ncc(C(=O)N[C@@H](CC2CCC3CCCCC3C2)C(=O)N[C@@H](CC(C)C)C(=O)N[C@H](/C=C/S(C)(=O)=O)Cc2ccc(CN)cc2)s1 (some centres not stated) |  |  |  |  | 4100 nM | 8
Cc1ncc(C(=O)N[C@@H](CC2CCCCC2)C(=O)N[C@@H](CC2CCCCC2)C(=O)N[C@H](/C=C/S(C)(=O)=O)Cc2ccc(CN)cc2)s1 |  |  |  |  | 420 nM | 11
CC(C)C[C@H](NC(=O)[C@H](CC(C)C)NC(=O)[C@H](Cc1ccccc1)NC(=O)CN=[N+]=[N-])C(=O)N[C@H](/C=C/S(C)(=O)=O)Cc1ccc(CN)cc1 |  |  |  |  | 22 nM | 0.6
Cc1ncc(C(=O)N[C@@H](CC2CCC(C3CCCCC3)CC2)C(=O)N[C@@H](CC(C)C)C(=O)N[C@H](/C=C/S(C)(=O)=O)Cc2ccc(CN)cc2)s1 (some centres not stated) |  |  |  |  | > 10000 nM | > 3
CC(C)C[C@H](NC(=O)c1cc(Cl)ccc1Cl)C(=O)N[C@@H](CC(C)C)C(=O)N[C@H](/C=C/S(C)(=O)=O)Cc1ccc(CN)cc1 |  |  |  |  | 350 nM | 5
COc1ccc(C[C@H](NC(=O)[C@H](C)NC(=O)CN2CCOCC2)C(=O)N[C@@H](CCC2CCCCC2)C(=O)[C@@]2(C)CO2)cc1 | > 100 µM |  | 5 µM | > 100 µM |  | 
COC1CCC(C[C@H](NC(=O)[C@H](CC(C)C)NC(=O)c2cnc(C)s2)C(=O)N[C@H](/C=C/S(C)(=O)=O)Cc2ccc(CN)cc2)CC1 (some centres not stated) |  |  |  |  | 360 nM | 8
Cc1ncc(C(=O)N[C@@H](CC2CCCC3CCCCC32)C(=O)N[C@@H](CC(C)C)C(=O)N[C@H](/C=C/S(C)(=O)=O)Cc2ccc(CN)cc2)s1 (some centres not stated) |  |  |  |  | 48000 nM | 21
Cc1ncc(C(=O)N[C@@H](CC(C)C)C(=O)N[C@@H](CC2CCCCC2)C(=O)N[C@H](/C=C/S(C)(=O)=O)Cc2ccc(CN)cc2)s1 |  |  |  |  | 260 nM | 7
CC(C)C[C@H](NC(=O)c1ccc(-c2ccccc2)nc1)C(=O)N[C@@H](CC(C)C)C(=O)N[C@H](/C=C/S(C)(=O)=O)Cc1ccc(CN)cc1 |  |  |  |  | 23 nM | 0.8
COC[C@H](NC(=O)[C@H](CC(C)C)NC(=O)[C@H](Cc1ccccc1)N=[N+]=[N-])C(=O)N[C@H](/C=C/S(C)(=O)=O)Cc1ccc(CN)cc1 |  |  |  |  | 200 nM | 25
CC(C)[C@H](NC(=O)[C@H](Cc1ccc(CN)cc1)NC(=O)[C@H](Cc1ccccc1)N=[N+]=[N-])C(=O)N[C@H](C(=O)[C@@]1(C)CO1)C1CCCCC1 |  |  |  |  |  | 1
